Reference: ChEMBL document CHEMBL4680287, “Ibrexafungerp: An orally active β-1,3-glucan synthesis inhibitor” (Bioorg Med Chem Lett, 2021)
Values after ≈ are worked out from the molar mass of the structure shown.

Key:
Aspergillus fumigatus [1] = assay: Antifungal activity against Aspergillus fumigatus MF5668 infected in DBA/2N mouse assessed as mouse survival at 3.125 mg/kg, ip bid administered for 7 days starting from 15 to 30 mins post infection and measured up to 21 days relative to control; type: functional; settings: 168 h, time 7 day
Procedure, shortened: (§1)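 DBA/2N mice were infected IV with A. fumigatus MF5668 (6.7 x 10^5 CFU/mouse) and treated IP bid for 7 days. Percent survival per dose group was scored at the end of the 21-day survival model and compared with the sham-treated control group.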

Aspergillus fumigatus [2] = assay: Antifungal activity against Aspergillus fumigatus MF5668 infected in DBA/2N mouse assessed as mean survival time at 12.5 mg/kg, ip bid administered for 7 days starting from 15 to 30 mins post infection and measured up to 21 days; type: functional; settings: time 7 day
Procedure, shortened: (§2)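 DBA/2N mice were challenged IV with A. fumigatus MF5668 at 6.7 x 10^5 CFU/mouse, then dosed IP twice daily for 7 days. Survival was followed over a 21-day model, and mean survival time in days was recorded per dose group. A sham-treated control group was run alongside.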

Candida albicans [3] = assay: Antifungal activity against Candida albicans MY1055 infected in ip dosed DBA/2 mouse model of disseminated candidiasis assessed as reduction in fungal burden in kidney administered bid for 7 days by TOKA; type: functional; settings: 168 h, time 7 day
Procedure, shortened: (§3)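 Murine disseminated candidiasis model (TOKA) in mice challenged with C. albicans MY1055 at 2.44 x 10^4 CFU/mouse. Dosed PO, or IP where stated. Kidneys collected aseptically 7 days after challenge and CFUs/g counted. Change in log CFU/g is relative to sham-treated controls; significance by two-tailed t test. Clearance is the percentage of kidneys below the detection limit.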

Candida albicans [4] = assay: Antifungal activity against Candida albicans MY1055 infected in DBA/2 mouse model of disseminated candidiasis assessed as reduction in fungal burden in kidney by measuring log change in colony forming units at 12.5 mg/kg, po bid for 7 days by TOKA; type: functional; settings: time 7 day; procedure, shortened: as §3
Candida albicans [5] = assay: Antifungal activity against Candida albicans MY1055 infected in DBA/2 mouse model of disseminated candidiasis assessed as reduction in fungal burden in kidney by measuring log change in colony forming units at 25 mg/kg, po bid for 7 days by TOKA; type: functional; settings: time 7 day; procedure, shortened: as §3
[6] = Dose normalized AUC in po rhesus monkey; type: ADME, organism-based, Macaca mulatta; settings: in vivo
[7] = Oral bioavailability in rhesus monkey; type: ADME, organism-based, Macaca mulatta; settings: in vivo
Procedure, shortened: (§4)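 Oral bioavailability calculated as oral AUC normalized to the IV dose, divided by the IV AUC.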

[8] = Oral bioavailability in rat; type: ADME, organism-based; settings: in vivo; procedure, shortened: as §4
Aspergillus fumigatus [9] = assay: Antifungal activity against Aspergillus fumigatus MF5668 infected in ip dosed DBA/2N mouse assessed as 90% mouse survival administered bid administered for 7 days starting from 15 to 30 mins post infection and measured up to 21 days; type: functional; settings: 168 h, time 7 day
[10] = Clearance in rat; type: ADME; settings: in vivo
Candida tropicalis [11] = assay: Antifungal activity against Candida tropicalis MY1012 assessed as fungal growth inhibition; type: functional; settings: read-out: MIC100
Candida albicans [12] = assay: Antifungal activity against Candida albicans MY1055 assessed as reduction in fungal growth; type: functional
Procedure, shortened: (§5)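 Broth microdilution per CLSI protocols in RPMI medium. Read-out is the MIC, the lowest concentration completely inhibiting fungal growth. Run without serum and with added serum.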

[13] = Half life in rat; type: ADME; settings: in vivo
[14] = Oral bioavailability in dog; type: ADME, organism-based, Canis lupus familiaris; settings: in vivo; procedure, shortened: as §4
[15] = Dose normalized AUC in po dosed mouse; type: ADME, organism-based; settings: in vivo
[16] = Clearance in mouse; type: ADME, organism-based; settings: in vivo
[17] = Inhibition of beta-1,3-glucan synthase in Candida albicans MY1055 microsomal membrane assessed as inhibition of TCA-insoluble material formation using UDP-[3H]-glucose as substrate incubated for 2 hrs in presence of GTP by radioactivity-based assay; type: microsomes, Microsome
Procedure, shortened: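 GS IC50 measured using Candida albicans MY1055 microsomal membrane fragments as the enzyme source.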

Candida parapsilosis [18] = assay: Antifungal activity against Candida parapsilosis ATCC 22019 assessed as reduction in fungal growth; type: functional; settings: Lodderomyces parapsilosis
[19] = Dose normalized AUC in po dosed dog; type: ADME, organism-based, Canis lupus familiaris; settings: in vivo
Clavispora lusitaniae [20] = assay: Antifungal activity against Clavispora lusitaniae MY1396 assessed as fungal growth inhibition; type: functional; settings: read-out: MIC100
Aspergillus fumigatus [21] = assay: Antifungal activity against Aspergillus fumigatus MF5668 assessed inhibition of fungal growth by measuring morphological changes in presence of 50% human serum measured after 24 hrs by microscopy; type: functional; settings: read-out: MEC
Procedure, shortened: (§6)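 Microdilution per CLSI protocols in RPMI medium. Read-out is the minimum effective concentration (MEC). Run without serum and with 50% human serum.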

Nakaseomyces glabratus [22] = assay: Antifungal activity against Candida glabrata MY1381 assessed as reduction in fungal growth; type: functional
Candida tropicalis [23] = assay: Antifungal activity against Candida tropicalis MY1012 assessed as reduction in fungal growth; type: functional
Candida albicans [24] = assay: Antifungal activity against Candida albicans MY1055 assessed as fungal growth inhibition measured after 24 hrs by liquid microdilution method; type: functional; procedure, shortened: as §5
Aspergillus fumigatus [25] = assay: Antifungal activity against Aspergillus fumigatus MF5668 assessed inhibition of fungal growth by measuring morphological changes measured after 24 hrs by microscopy; type: functional; settings: read-out: MEC; procedure, shortened: as §6
Candida albicans [26] = assay: Antifungal activity against Candida albicans MY1055 assessed as fungal growth inhibition measured after 24 hrs in presence of 50% mouse serum by liquid microdilution method; type: functional; procedure, shortened: as §5
[27] = Dose normalized AUC in po dosed rat; type: ADME, organism-based; settings: in vivo
[28] = Clearance in dog; type: ADME, Canis lupus familiaris; settings: in vivo
Aspergillus fumigatus [29] = assay: Antifungal activity against Aspergillus fumigatus MF5668 infected in DBA/2N mouse assessed as mean survival time at 6.25 mg/kg, ip bid administered for 7 days starting from 15 to 30 mins post infection and measured up to 21 days; type: functional; settings: time 7 day; procedure, shortened: as §2
Pichia kudriavzevii [30] = assay: Antifungal activity against Candida krusei ATCC 6258 assessed as reduction in fungal growth; type: functional
Aspergillus fumigatus [31] = assay: Antifungal activity against Aspergillus fumigatus MF5668 infected in DBA/2N mouse assessed as mouse survival at 1.56 mg/kg, ip bid administered for 7 days starting from 15 to 30 mins post infection and measured up to 21 days relative to control; type: functional; settings: 168 h, time 7 day; procedure, shortened: as §1
[32] = Oral bioavailability in mouse; type: ADME, organism-based; settings: in vivo; procedure, shortened: as §4
Clavispora lusitaniae [33] = assay: Antifungal activity against Clavispora lusitaniae MY1396 assessed as reduction in fungal growth; type: functional
Nakaseomyces glabratus [34] = assay: Antifungal activity against Candida glabrata MY1381 assessed as fungal growth inhibition; type: functional; settings: read-out: MIC100
Aspergillus fumigatus [35] = assay: Antifungal activity against Aspergillus fumigatus MF5668 infected in DBA/2N mouse assessed as mean survival time at 1.56 mg/kg, ip bid administered for 7 days starting from 15 to 30 mins post infection and measured up to 21 days; type: functional; settings: time 7 day; procedure, shortened: as §2
Pichia kudriavzevii [36] = assay: Antifungal activity against Candida krusei ATCC 6258 assessed as fungal growth inhibition; type: functional; settings: read-out: MIC100
Candida albicans [37] = assay: Antifungal activity against Candida albicans MY1055 infected in DBA/2 mouse model of disseminated candidiasis assessed as reduction in fungal burden in kidney by measuring log change in colony forming units at 6.25 mg/kg, po bid for 7 days by TOKA; type: functional; settings: time 7 day; procedure, shortened: as §3
Candida albicans [38] = assay: Antifungal activity against Candida albicans MY1055 assessed as fungal growth inhibition in presence of 50% mouse serum; type: functional; settings: read-out: MIC100; procedure, shortened: as §5
[39] = Clearance in rhesus monkey; type: ADME, Macaca mulatta; settings: in vivo
Aspergillus fumigatus [40] = assay: Antifungal activity against Aspergillus fumigatus MF5668 infected in DBA/2N mouse assessed as mean survival time at 3.125 mg/kg, ip bid administered for 7 days starting from 15 to 30 mins post infection and measured up to 21 days; type: functional; settings: time 7 day; procedure, shortened: as §2
Candida albicans [41] = assay: Antifungal activity against Candida albicans MY1055 infected in DBA/2 mouse model of disseminated candidiasis assessed as reduction in fungal burden in kidney by measuring log change in colony forming units at 12.5 mg/kg, ip bid for 7 days by TOKA; type: functional; settings: time 7 day; procedure, shortened: as §3
Candida albicans [42] = assay: Antifungal activity against Candida albicans MY1055 assessed as reduction in fungal growth in presence of 50% mouse serum; type: functional; procedure, shortened: as §5
Aspergillus fumigatus [43] = assay: Antifungal activity against Aspergillus fumigatus MF5668 infected in DBA/2N mouse assessed as mouse survival at 12.5 mg/kg, ip bid administered for 7 days starting from 15 to 30 mins post infection and measured up to 21 days relative to control; type: functional; settings: 168 h, time 7 day; procedure, shortened: as §1
Candida parapsilosis [44] = assay: Antifungal activity against Candida parapsilosis ATCC 22019 assessed as fungal growth inhibition; type: functional; settings: Lodderomyces parapsilosis, read-out: MIC100
Aspergillus fumigatus [45] = assay: Antifungal activity against Aspergillus fumigatus MF5668 infected in ip dosed DBA/2N mouse assessed as 50% mouse survival administered bid administered for 7 days starting from 15 to 30 mins post infection and measured up to 21 days; settings: 168 h
[46] = Half life in dog; type: ADME, Canis lupus familiaris; settings: in vivo
[47] = Half life in rhesus monkey; type: ADME, Macaca mulatta; settings: in vivo
[48] = Half life in mouse; type: ADME, organism-based; settings: in vivo
Aspergillus fumigatus [49] = assay: Antifungal activity against Aspergillus fumigatus MF5668 infected in DBA/2N mouse assessed as mouse survival at 6.25 mg/kg, ip bid administered for 7 days starting from 15 to 30 mins post infection and measured up to 21 days relative to control; type: functional; settings: 168 h, time 7 day; procedure, shortened: as §1

## CC(C)[C@@H](C)[C@@]1(C)CC[C@]2(C)[C@H]3CC[C@@H]4[C@@]5(COC[C@@]4(C)[C@@H](OC[C@](C)(N)C(C)(C)C)[C@H](n4ncnc4-c4ccncc4)C5)C3=CC[C@@]2(C)[C@@H]1C(=O)O [IBREXAFUNGERP]
Aspergillus fumigatus [1]
  survival at 3.125 mg/kg: 20%
Aspergillus fumigatus [2]
  MST: 19.4 days
Candida albicans [3]
  ED99: 0.84 mg/kg
Candida albicans [4]
  Activity: -3.2 deltalog10CFU
Candida albicans [5]
  Activity: -4.6 deltalog10CFU
[6]
  AUC/dose: 0.33 µM·kg·h/mg
[7]
  bioavailability: 16%
[8]
  bioavailability: 23%
Aspergillus fumigatus [9]
  ED90: 8.9 mg/kg
[10]
  clearance: 8 mL/min/kg
Candida tropicalis [11]
  MIC: 8 µg/mL (≈ 11 µM)
Candida albicans [12]
  MIC50: < 0.03 µg/mL
[13]
  half-life: 8.3 h
[14]
  bioavailability: 18%
[15]
  AUC/dose: 0.59 µM·kg·h/mg
[16]
  clearance: 14 mL/min/kg
[17]
  IC50: 0.001 µg/mL
Candida parapsilosis [18]
  MIC50: < 0.03 µg/mL
[19]
  AUC/dose: 1.07 µM·kg·h/mg
Clavispora lusitaniae [20]
  MIC: 2 µg/mL (≈ 2.74 µM)
Aspergillus fumigatus [21]
  minimal effective concentration: 0.25 µg/mL
Nakaseomyces glabratus [22]
  MIC50: 1 µg/mL (≈ 1.37 µM)
Candida tropicalis [23]
  MIC50: 1 µg/mL (≈ 1.37 µM)
Candida albicans [24]
  MIC: 0.06 µg/mL (≈ 0.0822 µM)
Aspergillus fumigatus [25]
  minimal effective concentration: < 0.03 µg/mL
Candida albicans [26]
  MIC: 0.5 µg/mL
[27]
  AUC/dose: 0.69 µM·kg·h/mg
[28]
  clearance: 4 mL/min/kg
Aspergillus fumigatus [29]
  MST: 19.2 days
Pichia kudriavzevii [30]
  MIC50: 2 µg/mL (≈ 2.74 µM)
Aspergillus fumigatus [31]
  survival at 1.56 mg/kg: 0%
[32]
  bioavailability: 34%
Clavispora lusitaniae [33]
  MIC50: 1 µg/mL (≈ 1.37 µM)
Nakaseomyces glabratus [34]
  MIC: 1 µg/mL (≈ 1.37 µM)
Aspergillus fumigatus [35]
  MST: 5.1 days
Pichia kudriavzevii [36]
  MIC: 4 µg/mL (≈ 5.48 µM)
Candida albicans [37]
  Activity: -2.2 deltalog10CFU
Candida albicans [38]
  MIC: 0.5 µg/mL
[39]
  clearance: 11 mL/min/kg
Aspergillus fumigatus [40]
  MST: 12.2 days
Candida albicans [41]
  Activity: -3.99 deltalog10CFU
Candida albicans [42]
  MIC50: 0.25 µg/mL
Aspergillus fumigatus [43]
  survival at 12.5 mg/kg: 90%
Candida parapsilosis [44]
  MIC: 0.5 µg/mL (≈ 0.685 µM)
Aspergillus fumigatus [45]
  ED50: 4.5 mg/kg
[46]
  half-life: 11.3 h
[47]
  half-life: 5.7 h
[48]
  half-life: 4.4 h
Aspergillus fumigatus [49]
  survival at 6.25 mg/kg: 90%
